The source made the active and inactive calls. The rule behind the calls is not given here.
How the values were obtained:
[1] = Antiproliferative activity against human MDA231 cells after 72 hrs by MTS assay; assay type: functional, cell-based; conditions: MDA-MB-231, 72 h
In short: (§1)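 Cell lines grown in RPMI with 10% fetal calf serum plus penicillin, streptomycin and fungizone under 5% CO2. Compounds in DMSO (1% final; controls got DMSO alone) were added 24 h after plating. After 72 h exposure, MTS was added for 3 h at 37 °C and A490 read. Inhibition = (1 − OD treated/OD control)×100, in triplicate. IC50s came from separate duplicate dose-response experiments.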

K562 [2] = assay: Antiproliferative activity against human K562 cells after 72 hrs by MTS assay; assay type: functional, cell-based; conditions: K562, 72 h; in short: as §1
SF-268 [3] = assay: Cytotoxicity against human SF268 cells at 10^-6 M after 72 hrs by MTS assay; assay type: functional; conditions: SF-268, 72 h, read-out: GI
In short: (§2)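 Preliminary screen at 10^-5 and 10^-6 M. Cells were grown in RPMI with 10% fetal calf serum plus penicillin, streptomycin and fungizone under 5% CO₂, plated in 96-well plates, and dosed 24 h later from DMSO stocks (1% DMSO final, same in controls). After 72 h, MTS was added for 3 h at 37 °C and absorbance read at 490 nm. Inhibition was calculated as (1 − OD treated/OD control) × 100, in triplicate.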

HCT-15 [4] = assay: Antiproliferative activity against human HCT15 cells after 72 hrs by MTS assay; assay type: functional, cell-based; conditions: HCT-15, 72 h; in short: as §1
HCT-116 [5] = assay: Cytotoxicity against human HCT116 cells at 10^-6 M after 72 hrs by MTS assay; assay type: functional; conditions: HCT-116, 72 h, read-out: GI
In short: (§3)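 Cells grown in RPMI with 10% fetal calf serum, penicillin, streptomycin and fungizone under 5% CO₂. Plated in 96-well plates and dosed 24 h later with compound in DMSO (1% final DMSO; controls got DMSO alone). After 72 h, MTS was added for 3 h at 37 °C and A490 read. Inhibition = (1 − OD treated/OD control) × 100, in triplicate.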

HT-29 [6] = assay: Cytotoxicity against human HT-29 cells at 10^-6 M after 72 hrs by MTS assay; assay type: functional; conditions: HT-29, 72 h, read-out: GI; in short: as §3
[7] = Cytotoxicity against human MDA231 cells at 10^-5 M after 72 hrs by MTS assay; assay type: functional; conditions: MDA-MB-231, 72 h, read-out: GI; in short: as §2
[8] = Cytotoxicity against human HL60R cells at 10^-5 M after 72 hrs by MTS assay; assay type: functional, HL-60; conditions: read-out: GI; in short: as §3
HCT-15 [9] = assay: Cytotoxicity against human HCT15 cells at 10^-5 M after 72 hrs by MTS assay; assay type: functional; conditions: HCT-15, 72 h, read-out: GI; in short: as §3
SK-OV-3 [10] = assay: Antiproliferative activity against human SKOV3 cells after 72 hrs by MTS assay; assay type: functional, cell-based; conditions: SK-OV-3, 72 h; in short: as §1
K562 [11] = assay: Cytotoxicity against human K562 cells at 10^-5 M after 72 hrs by MTS assay; assay type: functional; conditions: K562, 72 h, read-out: GI; in short: as §3
PC-3 [12] = assay: Antiproliferative activity against human PC3 cells after 72 hrs by MTS assay; assay type: functional, cell-based; conditions: PC-3, 72 h; in short: as §1
HCT-116 [13] = assay: Cytotoxicity against human HCT116 cells at 10^-5 M after 72 hrs by MTS assay; assay type: functional; conditions: HCT-116, 72 h, read-out: GI; in short: as §3
SF-268 [14] = assay: Antiproliferative activity against human SF268 cells after 72 hrs by MTS assay; assay type: functional, cell-based; conditions: SF-268, 72 h; in short: as §1
OVCAR-8 [15] = assay: Cytotoxicity against human OVCAR8 cells at 10^-6 M after 72 hrs by MTS assay; assay type: functional; conditions: OVCAR-8, 72 h, read-out: GI; in short: as §2
PC-3 [16] = assay: Cytotoxicity against human PC3 cells at 10^-6 M after 72 hrs by MTS assay; assay type: functional; conditions: PC-3, 72 h, read-out: GI; in short: as §2
[17] = Antiproliferative activity against human HL60R cells after 72 hrs by MTS assay; assay type: functional, cell-based
MIA PaCa-2 [18] = assay: Cytotoxicity against human MIAPaCa2 cells at 10^-6 M after 72 hrs by MTS assay; assay type: functional; conditions: MIA PaCa-2, 72 h, read-out: GI
[19] = Cytotoxicity against human MDA231 cells at 10^-6 M after 72 hrs by MTS assay; assay type: functional; conditions: MDA-MB-231, 72 h, read-out: GI; in short: as §2
K562 [20] = assay: Cytotoxicity against human K562 cells at 10^-6 M after 72 hrs by MTS assay; assay type: functional; conditions: K562, 72 h, read-out: GI; in short: as §3
SK-OV-3 [21] = assay: Cytotoxicity against human SKOV3 cells at 10^-6 M after 72 hrs by MTS assay; assay type: functional; conditions: SK-OV-3, 72 h, read-out: GI; in short: as §2
MIA PaCa-2 [22] = assay: Cytotoxicity against human MIAPaCa2 cells at 10^-5 M after 72 hrs by MTS assay; assay type: functional; conditions: MIA PaCa-2, 72 h, read-out: GI
MCF7 [23] = assay: Cytotoxicity against human MCF7 cells at 10^-5 M after 72 hrs by MTS assay; assay type: functional; conditions: MCF7, 72 h, read-out: GI
HL-60 [24] = assay: Cytotoxicity against human HL60 cells at 10^-5 M after 72 hrs by MTS assay; assay type: functional; conditions: HL-60, 72 h, read-out: GI; in short: as §3
OVCAR-8 [25] = assay: Antiproliferative activity against human OVCAR8 cells after 72 hrs by MTS assay; assay type: functional, cell-based; conditions: OVCAR-8, 72 h; in short: as §1
A549 [26] = assay: Cytotoxicity against human A549 cells at 10^-6 M after 72 hrs by MTS assay; assay type: functional; conditions: A549, 72 h, read-out: GI; in short: as §3
MCF7 [27] = assay: Cytotoxicity against human MCF7 cells at 10^-6 M after 72 hrs by MTS assay; assay type: functional; conditions: MCF7, 72 h, read-out: GI
OVCAR-8 [28] = assay: Cytotoxicity against human OVCAR8 cells at 10^-5 M after 72 hrs by MTS assay; assay type: functional; conditions: OVCAR-8, 72 h, read-out: GI; in short: as §2
SK-OV-3 [29] = assay: Cytotoxicity against human SKOV3 cells at 10^-5 M after 72 hrs by MTS assay; assay type: functional; conditions: SK-OV-3, 72 h, read-out: GI; in short: as §2
Ovis aries [30] = organism: Ovis aries; assay: Inhibition of sheep brain tubulin polymerization at 10 uM
In short: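 Microtubule protein from sheep brain, purified by two assembly/disassembly cycles (37 °C/0 °C), in 100 mM MES pH 6.6, 1 mM EGTA, 0.5 mM MgCl₂. Compounds in DMSO were tested at a single concentration, with incubation at 37 °C for 10 min and then 0 °C for 5 min before measuring assembly rate, following a modified Guénard protocol.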

A549 [31] = assay: Cytotoxicity against human A549 cells at 10^-5 M after 72 hrs by MTS assay; assay type: functional; conditions: A549, 72 h, read-out: GI; in short: as §3
HCT-15 [32] = assay: Cytotoxicity against human HCT15 cells at 10^-6 M after 72 hrs by MTS assay; assay type: functional; conditions: HCT-15, 72 h, read-out: GI; in short: as §3
PC-3 [33] = assay: Cytotoxicity against human PC3 cells at 10^-5 M after 72 hrs by MTS assay; assay type: functional; conditions: PC-3, 72 h, read-out: GI; in short: as §2
[34] = Cytotoxicity against human HL60R cells at 10^-6 M after 72 hrs by MTS assay; assay type: functional; conditions: read-out: GI; in short: as §3
HL-60 [35] = assay: Antiproliferative activity against human HL60 cells after 72 hrs by MTS assay; assay type: functional, cell-based; conditions: HL-60, 72 h; in short: as §1
HT-29 [36] = assay: Cytotoxicity against human HT-29 cells at 10^-5 M after 72 hrs by MTS assay; assay type: functional; conditions: HT-29, 72 h, read-out: GI; in short: as §3
HL-60 [37] = assay: Cytotoxicity against human HL60 cells at 10^-6 M after 72 hrs by MTS assay; assay type: functional; conditions: HL-60, 72 h, read-out: GI; in short: as §3
SF-268 [38] = assay: Cytotoxicity against human SF268 cells at 10^-5 M after 72 hrs by MTS assay; assay type: functional; conditions: SF-268, 72 h, read-out: GI; in short: as §2
Ovis aries [39] = organism: Ovis aries; assay: Inhibition of sheep brain tubulin polymerization at 17 uM

| Structure (SMILES) | IC50 [1] | IC50 (K562 [2]) | inhibition of growth at 1 µM (SF-268 [3]) | IC50 (HCT-15 [4]) | inhibition of growth at 1 µM (HCT-116 [5]) | inhibition of growth at 1 µM (HT-29 [6]) | inhibition of growth at 10 µM [7] | inhibition of growth at 10 µM [8] | inhibition of growth at 10 µM (HCT-15 [9]) | IC50 (SK-OV-3 [10]) | inhibition of growth at 10 µM (K562 [11]) | IC50 (PC-3 [12]) | inhibition of growth at 10 µM (HCT-116 [13]) | IC50 (SF-268 [14]) | inhibition of growth at 1 µM (OVCAR-8 [15]) | inhibition of growth at 1 µM (PC-3 [16]) | IC50 [17] | inhibition of growth at 1 µM (MIA PaCa-2 [18]) | inhibition of growth at 1 µM [19] | inhibition of growth at 1 µM (K562 [20]) | also measured |
| --- | --- | --- | --- | --- | --- | --- | --- | --- | --- | --- | --- | --- | --- | --- | --- | --- | --- | --- | --- | --- | --- |
| COc1ccc(C(=C(COC(C)=O)COC(C)=O)c2cc(OC)c(OC)c(OC)c2)cc1O | 1030 nM | 180 nM | 16% | 680 nM | 0% | 0% | 75% | 90% | 77% | 70 nM | 78% | 270 nM | 59% | 970 nM | 0% | 14% | 2720 nM | 0% | 0% | 25% | inhibition of growth at 1 µM (SK-OV-3 [21]): 71%; inhibition of growth at 10 µM (MIA PaCa-2 [22]): 51%; inhibition of growth at 10 µM (MCF7 [23]): 34%; inhibition of growth at 10 µM (HL-60 [24]): 74%; IC50 (OVCAR-8 [25]): 1900 nM; inhibition of growth at 1 µM (A549 [26]): 1%; inhibition of growth at 1 µM (MCF7 [27]): 5%; inhibition of growth at 10 µM (OVCAR-8 [28]): 94%; inhibition of growth at 10 µM (SK-OV-3 [29]): 84%; tubulin polymerization inhibition call (active/not active) (Ovis aries [30]): inactive; inhibition of growth at 10 µM (A549 [31]): 67%; inhibition of growth at 1 µM (HCT-15 [32]): 18%; inhibition of growth at 10 µM (PC-3 [33]): 78%; inhibition of growth at 1 µM [34]: 1%; IC50 (HL-60 [35]): 680 nM; inhibition of growth at 10 µM (HT-29 [36]): 63%; inhibition of growth at 1 µM (HL-60 [37]): 15%; inhibition of growth at 10 µM (SF-268 [38]): 71% |
| COc1ccc(C(=C(CO)CO)c2cc(OC)c(OC)c(OC)c2)cc1O |  |  |  |  |  |  |  |  |  |  |  |  |  |  |  |  |  |  |  |  | inhibition (Ovis aries [39]): Active; tubulin polymerization inhibition call (active/not active) (Ovis aries [30]): inactive |
| COc1ccc(/C(=C2\O[C@@H]([C@H](O)CO)[C@H]3OC(C)(C)O[C@@H]23)c2cc(OC)c(OC)c(OC)c2)cc1O | 610 nM | 450 nM | 16% | 630 nM | 1% | 6% | 69% | 95% | 82% | 6510 nM | 90% | 690 nM | 58% | 1100 nM | 1% | 0% | 1490 nM | 5% | 0% | 15% | inhibition of growth at 1 µM (SK-OV-3 [21]): 6%; inhibition of growth at 10 µM (MIA PaCa-2 [22]): 58%; inhibition of growth at 10 µM (MCF7 [23]): 43%; inhibition of growth at 10 µM (HL-60 [24]): 79%; IC50 (OVCAR-8 [25]): 2970 nM; inhibition of growth at 1 µM (A549 [26]): 0%; inhibition of growth at 1 µM (MCF7 [27]): 0%; inhibition of growth at 10 µM (OVCAR-8 [28]): 95%; inhibition of growth at 10 µM (SK-OV-3 [29]): 81%; inhibition of growth at 10 µM (A549 [31]): 58%; inhibition of growth at 1 µM (HCT-15 [32]): 11%; inhibition of growth at 10 µM (PC-3 [33]): 77%; inhibition of growth at 1 µM [34]: 12%; IC50 (HL-60 [35]): 820 nM; inhibition of growth at 10 µM (HT-29 [36]): 8%; inhibition of growth at 1 µM (HL-60 [37]): 10%; inhibition of growth at 10 µM (SF-268 [38]): 73% |

Source: ChEMBL document CHEMBL1828575, “Design, synthesis and antiproliferative activities of biarylolefins based on polyhydroxylated and carbohydrate scaffolds” (Eur J Med Chem, 2011)
